From ChEMBL document CHEMBL1134645, “Discovery of small-molecule inhibitors of Bcl-2 through structure-based computer screening” (J Med Chem, 2001) come the findings set out here.

The target of the first assay is T1, Apoptosis regulator Bcl-2 (Homo sapiens, UniProt P10415). Kind of assay: Inhibitory activity against Bcl-2 using bromide assay. In short, it runs like this: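 HL-60 cells in RPMI 1640 with 10% FBS at 37 °C and 5% CO2 were plated at 2000–4000 cells/well, with various compound concentrations added at the start. After 4 days, MTT was added for 4 h at 37 °C. Formazan was solubilized in 2-propanol and absorbance read. IC50 is for inhibition of cell growth.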
T1 sequence (P10415 whole entry): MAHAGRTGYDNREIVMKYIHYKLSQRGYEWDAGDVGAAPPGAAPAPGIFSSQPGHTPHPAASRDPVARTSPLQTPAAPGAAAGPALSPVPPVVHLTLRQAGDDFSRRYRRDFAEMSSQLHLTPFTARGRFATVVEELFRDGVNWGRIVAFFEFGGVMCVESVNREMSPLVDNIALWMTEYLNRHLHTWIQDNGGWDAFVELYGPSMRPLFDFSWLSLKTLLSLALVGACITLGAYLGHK
`COc1ccc2c(c1)CCc1cc(OC)ccc1/[N+]([O-])=[N+]\2[O-]` registered an IC50 of 4 µM.

Another assay has as its target T1, Apoptosis regulator Bcl-2. Briefly: In vitro inhibitory activity against Bak-Bh3 peptide binding to the Bcl-2. In short, it runs like this: (§1)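 FP competition assay with recombinant GST-fused Bcl-2 (46 kDa), final 270 nM, and a fluorescein-labelled 16-mer Bak BH3 peptide tracer, final 290 nM, in 1X PBS. Compound added with final DMSO below 1%, incubated 10 min at room temperature, and polarization read at ex 485/em 535 nm. Screening was at 100 μM. IC50 came from 6–7-point serial dilutions from 100 μM, in triplicate.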
Compound `O=C1c2cc(Br)ccc2-c2ccc3c4ccc5c6c(ccc(c7ccc1c2c73)c64)C(=O)c1cc(Br)ccc1-5` registered an IC50 of 7.7 µM. This lies in the single-digit micromolar range.

Another assay concerns the target T1, Apoptosis regulator Bcl-2. Briefly: In vitro inhibitory activity against Bak-Bh3 peptide binding to the Bcl-2 using human myeloid leukemia cell line HL-60. In a few lines: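 Fluorescence polarization competition with 46 kDa recombinant GST-fused Bcl-2 (270 nM final) and 16-mer fluorescein-labelled Bak BH3 tracer (290 nM final) in PBS, preincubated 20 min at room temperature. Compound added (DMSO <1%), read after 10 min at room temperature, ex 485/em 535 nm. IC50 from 6–7 point serial dilutions in triplicate starting at 100 μM.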
With `COc1ccc2c(c1)C(=O)C1C=C([N+]#N)C=CC1N2` (stereo not drawn), the concentration for half-maximal inhibition (IC50) came to 10.4 µM. This lies in the double-digit micromolar range. On the same count and under the same terms, then `O=c1c2ccc(S(=O)(=O)c3ccc4c(=O)n5c6ccccc6nc5c5cccc3c45)c3cccc(c32)c2nc3ccccc3n12`, with 14 µM; and `Brc1cccc[n+]1-c1ccc2cc(-[n+]3ccccc3Br)ccc2c1`, with 11.7 µM; and `COc1ccc2c(c1)CCc1cc(OC)ccc1/[N+]([O-])=[N+]\2[O-]`, with 10.4 µM. `N=C(N)c1ccc(/N=N/c2c(O)ccc3c2[nH]c2ccccc23)cc1` showed an IC50 of 5.8 µM. Compared with the last compound, the IC50 is about 1.8-fold lower.

Another assay has as its target T1, Apoptosis regulator Bcl-2. Briefly: Inhibitory activity against Bcl-2. In short, it runs like this:
as §1
Compound `CCOC(=O)C(C#N)C1c2cc(Br)ccc2OC(N)C1C(=O)OCC` (stereo not drawn) came in with an IC50 of 9 µM. `Cc1cc(Cl)cc(C(=O)Nc2cc(S(=O)(=O)c3ccc(Cl)cc3)ccc2Cl)c1O` had an IC50 of 3.3 µM. `CC(C)C(C(=O)O)N1C(=O)/C(=C/c2ccc(Br)cc2)SC1=S` (stereo not drawn): affinity was put at a Ki of 2400 nM. Regarding `CCCC[C@H]1C(=O)O[C@H](C)[C@H](NC(=O)c2cccc(NC=O)c2O)C(=O)O[C@@H](C)[C@@H]1OC(=O)CC(C)C` [ANTIMYCIN A3], 2 µM corresponded to half-maximal inhibition (IC50).

Another assay concerns the target T1, Apoptosis regulator Bcl-2. Kind of assay: In vitro inhibition of Bak-Bh3 peptide binding to the Bcl-2 using human myeloid leukemia cell line HL-60; Inactive.
For the compound `C[n+]1cc2c3cc4c(cc3ccc2c2ccc3c(c21)OCO3)OCO4`, the IC50 entry was “Not Active”.

Turning to `CN1COc2ccc3ccc4c(c3c2C1)CN(C)CO4`, the IC50 result is on record as “Not Active”. Take `Cc1cc2c(cc1C)[n+]([O-])c(-c1nc3ccccc3s1)c(N)[n+]2[O-]`: the IC50 entry is recorded as “Not Active”. Regarding `O=C1c2ccccc2-c2cc(O)c3c4c(O)cc5c6c(ccc(c7ccc1c2c73)c64)C(=O)c1ccccc1-5`, the IC50 result is recorded as “Not Active”. For `c1cc[n+]2c(c1)-c1cccc[n+]1CCC2`, the IC50 result is “Not Active”. With `CN(C)CCNCCCNc1c2ccccc2nc2cccc([N+](=O)[O-])c12`, the IC50 entry is “Not Active”. The same measure, in the same setting: the entry for `O=C(CSc1nc2ccccc2s1)c1sc2sc3ccccc3[n+]2c1O` is “Not Active”; for `O=C1c2cc([N+](=O)[O-])ccc2-c2ccc3c4ccc5c6c(ccc(c7ccc1c2c73)c64)C(=O)c1cc([N+](=O)[O-])ccc1-5` it is “Not Active”.

As for `c1cc[n+]2cc3ccc4c[n+]5ccccc5cc4c3cc2c1`, the IC50 entry is “Not Active”. As to `O=c1c2ccccc2c2nc3ccc4c(=O)c5ccccc5c5nc6ccc1c2c6c3c45`, the IC50 result is given as “Not Active”. As for `CN1C(=O)c2ccc3c4ccc5c(=O)n6c7ccccc7nc6c6ccc(c7ccc(c2c37)C1=O)c4c56`, the IC50 entry is “Not Active”.

Take `Cc1cc(-c2ccccc2)[nH]c2nc3ccccc3[n+]1-2`: the IC50 result is “Not Active”. Turning to `COc1cc2ccc3c4cc5c(cc4c[n+](C)c3c2cc1OC)OCO5`, the IC50 result is reported as “Not Active”. Still for that read-out and setting: the entry for `Cn1c(=O)c2nc(-[n+]3ccc(-c4ccccc4)cc3)[nH]c2n(C)c1=O` is “Not Active”; for `COc1cc2ccc3c[n+]4ccccc4cc3c2cc1OC` it is “Not Active”.

On to `Nc1nc(N)c2c(n1)[n+]([O-])c1ccccc1[n+]2[O-]`, for which the IC50 result is “Not Active”. In the case of `COc1ccc2c(c1)c[n+](C)c1c3cc(OC)c(OC)cc3ccc21`, the IC50 entry is “Not Active”. Turning to `[O-][n+]1c2c([n+]([O-])c3c4ccccc4ccc31)-c1cccc3cccc-2c13`, the IC50 result is listed as “Not Active”. The same measure, in the same setting: then `O=C1c2ccccc2C(=O)c2c1ccc1nc3c(ccc4c(O)c5ccccc5c(O)c43)nc21`, with “Not Active”; and `O=C1c2ccc[n+]3c2-c2c1ccc[n+]2CC3`, with “Not Active”; and `O=C1NC(=O)c2ccc3c4ccc5c6c(ccc(c7ccc1c2c73)c64)C(=O)N(c1ccccc1)C5=O`, with “Not Active”. With `O=C(CSc1ccccn1)c1sc2cccc[n+]2c1O`, the IC50 entry is reported as “Not Active”. Same read-out and setting: then `OC1C[n+]2cc3ccccn3c2-c2cccc[n+]21` (stereo not drawn), with “Not Active”; and `CS1(C)=NC(=O)C2=C(N=1)c1ccccc1S2(=O)=O`, with “Not Active”. As for `NCC(=O)c1ccc2cc(Br)c3ccccc3c2c1`, the IC50 entry was “Not Active”. The same measure, in the same setting: the entry for `O=C1c2ccccc2-c2ccc3c4ccc5c6c(ccc(c7ccc1c2c73)c64)C(=O)c1ccccc1-5` is “Not Active”; for `COc1cc2cc[n+]3c4ccc([N+](=O)[O-])cc4ccc3c2cc1OC.[Cl-]` it is “Not Active”.

By IC50 is commonly meant the concentration needed to halve the response being measured. A word on the Ki: it is a measure of affinity in units of concentration, obtained from inhibition or displacement. A high value points to weaker binding.
